From ChEMBL document CHEMBL5104176 (J Med Chem, 2022)
Calls of active or inactive are those of the source. The rule behind the calls is not given here.

Tests used:
D(2) dopamine receptor = D(2) dopamine receptor (Homo sapiens, UniProt P14416); experiment: Displacement of [3H]N-methylspiperone from human D2L receptor expressed in HEK293T cell membrane incubated for 1 hr by MicroBeta scintillation counting method; format: cell membranes
Procedure, shortened: (§1)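 Membranes from stably transfected HEK293 cells (hD2L, hD3 or hD4.4), 20 μg (D2, D3) or 30 μg (D4) protein/well. Incubated 1 h at room temperature in EBSS binding buffer, pH 7.4, with 0.4 nM [3H]N-methylspiperone and 10 half-log dilutions in triplicate. 10 μM (+)-butaclamol defines nonspecific binding. GF filtration, scintillation counting.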

D(3) dopamine receptor = D(3) dopamine receptor (Homo sapiens, UniProt P35462); experiment: Displacement of [3H]N-methylspiperone from human D3R receptor expressed in HEK293T cell membrane incubated for 1 hr by MicroBeta scintillation counting method; format: cell membranes
Procedure, shortened: as §1, with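 “counting. Ki by Cheng–Prusoff from ≥3 experiments; selectivity is the Ki ratio.” for “counting.”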

D(4) dopamine receptor [1] = biological target: T1, D(4) dopamine receptor (Homo sapiens, UniProt P21917); experiment: Displacement of [3H]N-methylspiperone from human D4.4 receptor expressed in HEK293T cell membrane incubated for 1 hr by MicroBeta scintillation counting method; format: cell membranes
T1 sequence (P21917 whole entry): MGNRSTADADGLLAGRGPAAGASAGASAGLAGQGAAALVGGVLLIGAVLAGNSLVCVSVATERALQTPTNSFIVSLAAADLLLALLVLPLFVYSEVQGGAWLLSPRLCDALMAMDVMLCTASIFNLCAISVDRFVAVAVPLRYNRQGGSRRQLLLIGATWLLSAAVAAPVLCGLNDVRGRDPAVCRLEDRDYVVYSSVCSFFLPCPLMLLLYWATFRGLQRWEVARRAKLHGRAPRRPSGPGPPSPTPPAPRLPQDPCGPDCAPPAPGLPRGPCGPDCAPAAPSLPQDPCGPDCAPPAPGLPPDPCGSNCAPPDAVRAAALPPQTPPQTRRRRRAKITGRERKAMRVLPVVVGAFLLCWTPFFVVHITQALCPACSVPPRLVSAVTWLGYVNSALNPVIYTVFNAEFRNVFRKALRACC

D(4) dopamine receptor [2] = biological target: T1, D(4) dopamine receptor; experiment: Antagonist activity at D4R (unknown origin) expressed in human HEK293T cells assessed as inhibition of dopamine-induced G0 protein activation pretreated for 10 mins followed by dopamine addition and measured after 2.5 mins by BRET assay; format: functional, cell-based
D(4) dopamine receptor [3] = biological target: T1, D(4) dopamine receptor; experiment: Antagonist activity at D4R (unknown origin) expressed in human HEK293T cells assessed as inhibition of dopamine-induced Gi protein activation pretreated for 10 mins followed by dopamine addition and measured after 2.5 mins by BRET assay; format: functional, cell-based
D(4) dopamine receptor [4] = biological target: T1, D(4) dopamine receptor; experiment: Antagonist activity at D4R (unknown origin) expressed in human HEK293T cells assessed as inhibition of dopamine-induced beta arrestin-2 recruitment pretreated for 10 mins followed by dopamine addition and measured after 2.5 mins by BRET assay; format: functional, cell-based
D(4) dopamine receptor [5] = biological target: T1, D(4) dopamine receptor; experiment: Agonist activity at D4R (unknown origin) expressed in human HEK293T cells assessed as beta arrestin-2 recruitment measured after 2.5 mins by BRET assay; format: functional, cell-based
Procedure, shortened: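 HEK293T cells transiently co-transfected with D4 receptor–RLuc8 and β-arrestin–mVenus using PEI, then harvested after 48 h. Cells were resuspended in PBS with 0.1% glucose and 200 μM Na bisulfite, at about 2×10^5 cells/well. Coelenterazine H (5 μM) was added, and ligands 2 min later. Emission was read at 485 and 530 nm 2.5 min after ligand. Net BRET was taken after subtracting the RLuc8-alone background; dose–response curves were fitted.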

[6] = biological target: T2, D(4) dopamine receptor (Homo sapiens) (UniProt P21917); experiment: Agonist activity at D4R (unknown origin) expressed in human HEK293T cells assessed as G0 protein activation measured after 2.5 mins by BRET assay relative to control; format: functional, cell-based
T2 sequence (whole entry): T1 sequence (P21917 whole entry)
Procedure, shortened: (§2)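 Transiently transfected HEK293T cells (15 μg plasmid cDNA, polyethyleneimine, 6 h, assayed after 48 h). Gαi1 or GαoA fused to RLuc8 and Gγ2 to mVenus for G protein activation; D4 receptor fused to RLuc8 and β-arrestin to mVenus for recruitment. About 2×10^5 cells/well in PBS with 0.1% glucose and 200 μM Na bisulfite. Coelenterazine H 5 μM. Read 530/485 nm; RLuc8-only background subtracted.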

[7] = biological target: T2, D(4) dopamine receptor (Homo sapiens); experiment: Agonist activity at D4R (unknown origin) expressed in human HEK293T cells assessed as Gi protein activation measured after 2.5 mins by BRET assay relative to control; format: functional, cell-based; procedure, shortened: as §2
[8] = biological target: T2, D(4) dopamine receptor (Homo sapiens); experiment: Agonist activity at D4R (unknown origin) expressed in human HEK293T cells assessed as beta arrestin-2 recruitment measured after 2.5 mins by BRET assay relative to control; format: functional, cell-based; procedure, shortened: as §2
[9] = Selectivity ratio of Ki for displacement of [3H]N-methylspiperone from human D3R expressed in HEK293T cell membrane to Ki for displacement of [3H]N-methylspiperone from human D4.4 receptor expressed in HEK293T cell membrane
[10] = Selectivity ratio of Ki for displacement of [3H]N-methylspiperone from human D2L receptor expressed in HEK293T cell membrane to Ki for displacement of [3H]N-methylspiperone from human D4.4 receptor expressed in HEK293T cell membrane
T98G [11] = experiment: Cytotoxicity against human T98G cells assessed as reduction in cell viability at 5 to 50 uM incubated for 24 hrs by MTS assay; format: functional, cell-based; conditions: dose 5-50 µM
Procedure, shortened: (§3)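 Cells seeded at 5,000/well and grown to 80% confluence: T98 and U251 in EMEM with 10% serum; GSC#83 as spheres in serum-free DMEM/F12 with EGF and bFGF. Treated 24 h at 5–50 μM in DMSO, with a DMSO vehicle control. MTS reagent added and formazan absorbance read at 490 nm. n = 6; two-way ANOVA.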

U-251 [12] = experiment: Cytotoxicity against human U-251 cells assessed as reduction in cell viability at 5 to 50 uM incubated for 24 hrs by MTS assay; format: functional, cell-based; conditions: dose 5-50 µM; procedure, shortened: as §3
GSC#83 [13] = experiment: Cytotoxicity against human GSC#83 cells assessed as reduction in cell viability at 5 to 50 uM incubated for 24 hrs by MTS assay; format: functional, cell-based; conditions: dose 5-50 µM; procedure, shortened: as §3
T98G [14] = experiment: Cytotoxicity against human T98G cells assessed as reduction in cell viability at 10 uM incubated for 24 hrs by MTS assay; format: functional, cell-based; procedure, shortened: as §3
U-251 [15] = experiment: Cytotoxicity against human U-251 cells assessed as reduction in cell viability at 10 uM incubated for 24 hrs by MTS assay; format: functional, cell-based; procedure, shortened: as §3
GSC#83 [16] = experiment: Cytotoxicity against human GSC#83 cells assessed as reduction in cell viability at 10 uM incubated for 24 hrs by MTS assay; format: functional, cell-based; procedure, shortened: as §3
D(4) dopamine receptor [17] = biological target: T1, D(4) dopamine receptor; experiment: Partial agonist activity at D4R (unknown origin) expressed in human HEK293T cells assessed as G0 protein activation measured after 2.5 mins by BRET assay; format: functional, cell-based; procedure, shortened: as §2
[18] = biological target: T2, D(4) dopamine receptor (Homo sapiens); experiment: Partial agonist activity at D4R (unknown origin) expressed in human HEK293T cells assessed as G0 protein activation measured after 2.5 mins by BRET assay relative to control; format: functional, cell-based; conditions: filed as partial agonist; procedure, shortened: as §2
D(4) dopamine receptor [19] = biological target: T1, D(4) dopamine receptor; experiment: Partial agonist activity at D4R (unknown origin) expressed in human HEK293T cells assessed as Gi protein activation measured after 2.5 mins by BRET assay; format: functional, cell-based; procedure, shortened: as §2
[20] = biological target: T2, D(4) dopamine receptor (Homo sapiens); experiment: Partial agonist activity at D4R (unknown origin) expressed in human HEK293T cells assessed as Gi protein activation measured after 2.5 mins by BRET assay relative to control; format: functional, cell-based; procedure, shortened: as §2
D(4) dopamine receptor [21] = biological target: T1, D(4) dopamine receptor; experiment: Displacement of [3H]7-OH-DPAT from human D4.4 receptor expressed in HEK293T cell membrane incubated for 1.5 hrs by MicroBeta scintillation counting method; format: cell membranes
Procedure, shortened: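 Fresh membranes from HEK293 cells stably expressing hD4.4 (about 50–60 μg protein/well) in 50 mM Tris, 10 mM MgCl2, 1 mM EDTA, pH 7.4. Radioligand was 3 nM final; incubation 1.5 h at room temperature. Nonspecific binding was set with 10 μM (+)-butaclamol; DMSO was 3% final. Ten half-log dilutions were run in triplicate, then filtered. Ki came from IC50 by Cheng–Prusoff, from at least three independent experiments.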

Chain of D(2) dopamine receptor (P14416 whole entry): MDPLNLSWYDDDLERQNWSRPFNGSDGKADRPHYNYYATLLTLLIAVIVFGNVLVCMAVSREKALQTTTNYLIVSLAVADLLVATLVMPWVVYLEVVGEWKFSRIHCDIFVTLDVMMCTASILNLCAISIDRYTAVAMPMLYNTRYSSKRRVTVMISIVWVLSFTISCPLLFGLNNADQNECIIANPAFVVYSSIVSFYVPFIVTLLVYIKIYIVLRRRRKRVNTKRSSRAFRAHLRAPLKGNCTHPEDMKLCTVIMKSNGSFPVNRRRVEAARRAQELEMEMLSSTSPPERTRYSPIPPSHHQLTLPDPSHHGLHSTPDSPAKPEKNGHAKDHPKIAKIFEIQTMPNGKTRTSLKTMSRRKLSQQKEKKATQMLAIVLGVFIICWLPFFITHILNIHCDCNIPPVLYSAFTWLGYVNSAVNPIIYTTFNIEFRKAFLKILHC
Chain of D(3) dopamine receptor (P35462 whole entry): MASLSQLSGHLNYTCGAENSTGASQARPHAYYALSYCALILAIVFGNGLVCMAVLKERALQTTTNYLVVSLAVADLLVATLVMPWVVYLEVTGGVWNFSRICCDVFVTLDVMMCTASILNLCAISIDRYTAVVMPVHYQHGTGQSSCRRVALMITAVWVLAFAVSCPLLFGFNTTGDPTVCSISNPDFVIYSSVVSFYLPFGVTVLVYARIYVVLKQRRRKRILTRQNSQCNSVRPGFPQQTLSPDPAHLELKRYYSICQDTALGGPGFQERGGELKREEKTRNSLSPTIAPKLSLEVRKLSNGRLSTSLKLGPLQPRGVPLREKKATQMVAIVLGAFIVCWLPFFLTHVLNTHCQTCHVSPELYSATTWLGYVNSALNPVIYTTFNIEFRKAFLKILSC

For Cc1ccc(N2CCN(CCCN3C(=O)CCc4ccccc43)CC2)cc1, the Ki (D(2) dopamine receptor) was 5.13 µM, the Ki (D(3) dopamine receptor) was 1.7 µM and the Ki (D(4) dopamine receptor [1]) was 0.000977 µM. The IC50 (D(4) dopamine receptor [2]) was 0.331 µM, the IC50 (D(4) dopamine receptor [3]) was 0.11 µM and the IC50 (D(4) dopamine receptor [4]) was 1.23 µM. For the same compound, the EC50 (D(4) dopamine receptor [5]) was 0.0162 µM, the Emax [6] was 0% and the Emax [7] was 0%. The Emax [8] was -30.2%, the Ratio Ki [9] was 1740 and the Ratio Ki [10] was 5250.
In the case of O=C1CCc2ccccc2N1CCCN1CCN(c2ccccn2)CC1, the Activity (T98G [11]) is reported as “Active”, the Ki (D(2) dopamine receptor) is reported as 2.75 µM and the Ki (D(3) dopamine receptor) is reported as 2.57 µM. The Ki (D(4) dopamine receptor [1]) was 0.00224 µM, the IC50 (D(4) dopamine receptor [4]) was 0.0676 µM and the Activity (U-251 [12]) was “Active”. For the same compound, the Activity (GSC#83 [13]) was “Active”, the Activity (T98G [14]) was “Active” and the Activity (U-251 [15]) was “Active”. The Activity (GSC#83 [16]) was “Active”, the Emax [8] was 0% and the EC50 (D(4) dopamine receptor [17]) was 0.00851 µM. For the same compound, the Emax [18] was 46.2%, the EC50 (D(4) dopamine receptor [19]) was 0.0123 µM and the Emax [20] was 26.6%. The Ratio Ki [9] was 1150 and the Ratio Ki [10] was 1230.
In the case of O=C1CCc2ccccc2N1CCCN1CCN(c2ccc(Cl)cc2)CC1, the Activity (T98G [11]) is reported as “Active”, the Ki (D(2) dopamine receptor) is reported as 5.5 µM and the Ki (D(3) dopamine receptor) is reported as 2.45 µM. It also gave a Ki (D(4) dopamine receptor [1]) of 0.000661 µM, an IC50 (D(4) dopamine receptor [2]) of 0.38 µM and an IC50 (D(4) dopamine receptor [3]) of 0.251 µM. For the same compound, the IC50 (D(4) dopamine receptor [4]) was 10.5 µM, the Activity (U-251 [12]) was “Active” and the Activity (GSC#83 [13]) was “Active”. For the same compound, the Activity (T98G [14]) was “Active”, the Activity (U-251 [15]) was “Active” and the Activity (GSC#83 [16]) was “Active”. For the same compound, the Ki (D(4) dopamine receptor [21]) was 0.00148 µM, the EC50 (D(4) dopamine receptor [5]) was 0.0513 µM and the Emax [6] was 0%. The Emax [7] was 0%, the Emax [8] was -43.4% and the Ratio Ki [9] was 3720. For the same compound, the Ratio Ki [10] was 8320.
